Reference: PMC6682096 (ACS Omega, 2019)
Entries after “also recorded” stand apart in the source; their conditions may differ.

Legend:
[1] = tested on: insulin-resistant HepG2 cells; experiment: 2-NBDG glucose uptake assay; assay type: cell-based, human; details: for relative glucose uptake percentage: insulin-stimulated 2-NBDG uptake
Method in brief: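 Insulin-resistant HepG2 cells (grown in 10% FBS MEM; resistance induced by a previously reported method) treated with test compound at 12.5, 25 and 50 μM and stimulated with 10–6 M insulin. Uptake of the fluorescent glucose analogue 2-NBDG read fluorimetrically on a plate reader. Rosiglitazone (10 μM) served as reference. Triplicate experiments, mean ± standard deviation.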

[2] = target: T1, PTP1B (Homo sapiens, UniProt P18031); experiment: PTP1B inhibition assay using pNPP; assay type: biochemical
T1 sequence (P18031 1-435): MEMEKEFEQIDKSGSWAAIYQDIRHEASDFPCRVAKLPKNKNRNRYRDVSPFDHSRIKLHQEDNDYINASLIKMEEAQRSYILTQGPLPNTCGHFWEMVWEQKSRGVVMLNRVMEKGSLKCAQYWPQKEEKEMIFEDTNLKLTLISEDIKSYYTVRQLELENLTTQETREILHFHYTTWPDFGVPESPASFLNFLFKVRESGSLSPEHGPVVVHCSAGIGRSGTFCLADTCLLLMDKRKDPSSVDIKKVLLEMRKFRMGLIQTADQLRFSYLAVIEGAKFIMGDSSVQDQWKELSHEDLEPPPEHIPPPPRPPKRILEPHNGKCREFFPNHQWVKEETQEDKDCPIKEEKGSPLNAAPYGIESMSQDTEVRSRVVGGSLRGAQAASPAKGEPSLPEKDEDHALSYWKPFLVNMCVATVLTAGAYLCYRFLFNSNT

[3] = target: T2, human monoamine oxidase A (hMAO-A) (Homo sapiens, UniProt P21397); experiment: hMAO-A inhibition chemiluminescent assay; assay type: biochemical
T2 sequence (P21397 1-527): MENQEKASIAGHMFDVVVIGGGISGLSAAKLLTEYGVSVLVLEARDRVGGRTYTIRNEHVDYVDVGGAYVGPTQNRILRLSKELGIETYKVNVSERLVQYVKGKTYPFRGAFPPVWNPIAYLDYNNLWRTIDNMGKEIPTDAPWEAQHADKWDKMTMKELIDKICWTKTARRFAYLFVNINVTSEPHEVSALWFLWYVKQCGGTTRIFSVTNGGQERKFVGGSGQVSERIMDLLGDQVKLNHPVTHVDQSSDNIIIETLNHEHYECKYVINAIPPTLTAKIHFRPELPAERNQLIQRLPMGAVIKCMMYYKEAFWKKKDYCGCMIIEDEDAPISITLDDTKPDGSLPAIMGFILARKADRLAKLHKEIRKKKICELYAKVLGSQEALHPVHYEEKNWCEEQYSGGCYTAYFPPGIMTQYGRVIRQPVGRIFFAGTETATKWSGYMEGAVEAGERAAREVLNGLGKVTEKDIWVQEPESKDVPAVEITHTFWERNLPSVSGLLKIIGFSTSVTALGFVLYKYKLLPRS

[4] = target: T1, PTP1B; experiment: Enzyme kinetics of PTP1B inhibition; assay type: biochemical; details: for Ki: secondary plots
Method in brief: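 Human recombinant PTP1B (0.5 unit) in pH 6.0 buffer (50 mM citrate, 0.1 M NaCl, 1 mM EDTA, 1 mM DTT) was preincubated with or without test compound for 10 min at 37 °C. pNPP substrate was then added at three concentrations and incubated for 20 min at 37 °C. NaOH stopped the reaction, and p-nitrophenol was read at 405 nm. Km and Vmax came from Lineweaver–Burk plots, with Dixon plots also used. Ki, Kic and Kiu came from secondary plots.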

[5] = target: T3, hMAO-A (Homo sapiens, UniProt P21397); experiment: Enzyme kinetics of hMAO-A inhibition; assay type: biochemical; details: Lineweaver–Burk plot
T3 sequence (P21397 1-527): T2 sequence (P21397 1-527)
Method in brief: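 hMAO-A activity measured by chemiluminescent MAO-Glo assay, with MAO substrate at three concentrations, with or without test compound. Lineweaver–Burk plots (with Dixon plots) gave Km, Vmax and inhibition mode. Ki, Kic and Kiu came from secondary plots.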

[6] = tested on: HepG2 cells; experiment: Cytotoxicity, cell viability by MTT assay; assay type: cell-based, human; details: up to 100 μM
Method in brief: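 HepG2 cells were subcultured in MEM with 10% FBS, refreshing the medium every 48 h until confluent. They were then seeded in 96-well plates, and viability after test-compound exposure was assessed by MTT assay.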

[7] = tested on: PTP1B expression in insulin-resistant HepG2 cells; experiment: Western blot of PTP1B expression level; assay type: cell-based, human; details: 24 h treatment
[8] = tested on: IRS-1/PI3K/Akt signaling pathway in insulin-resistant HepG2 cells; experiment: Western blot of IRS-1/PI3K/Akt signaling pathway; assay type: cell-based, human
[9] = tested on: PEPCK and G6Pase expression in insulin-resistant HepG2 cells; experiment: Western blot of PEPCK and G6Pase expression levels; assay type: cell-based, human

SMILES	insulin-stimulated glucose uptake ([1]; 10 μM, 2-NBDG) [%]	IC50 [2] [µM]	IC50 [3] [µM]	PTP1B inhibition type ([4]; Lineweaver–Burk plot)	Ki ([4]; PTP1B inhibition Ki value (Kic), binding constant of the inhibitor with the free enzyme) [µM]	Ki ([4]; PTP1B inhibition Ki value (Kiu), binding constant of the inhibitor with the enzyme–substrate complex) [µM]	hMAO-A inhibition type [5]	cytotoxicity (cell viability) [6]	relative glucose uptake percentage ([1]; 12.5 μM) [%]	relative glucose uptake percentage ([1]; 25 μM) [%]	relative glucose uptake percentage ([1]; 50 μM) [%]	PTP1B expression [7]	expression of total IRS-1 and p-IRS-1 (Tyr 895) [8]	relative abundances of p-PI3K and p-Akt [8]	expressions of PEPCK and G6Pase [9]
CN(CCOc1ccc(CC2SC(=O)NC2=O)cc1)c1ccccn1 (stereo not drawn) [Rosiglitazone, reference compound]	118.52	–	–	–	–	–	–	–	–	–	–	–	–	–	–
COc1cc(O)c2c(O)c3c(=O)cc(C)oc3cc2c1 [rubrofusarin]	–	17 ± 0.49	5.9 ± 0.99	mixed-competitive	6.99	18.3	mixed-competitive	showed toxicity at 100 μM; also recorded: nontoxic up to a 50 μM concentration	68.54	81.27	98.47	inhibited PTP1B expression in a dose-dependent manner; also recorded: at 50 μM concentration significantly reduced the expression	dose-dependently increased the expression of total IRS-1 and p-IRS-1 (Tyr 895)	in a dose-dependent manner increased the relative abundances of p-PI3K and p-Akt	downregulate the expressions of PEPCK and G6Pase
